The results in this text go back to ChEMBL document CHEMBL4823260, “From High-Throughput Screening to Target Validation: Benzo[d]isothiazoles as Potent and Selective Agonists of Human Transient Receptor Potential Cation Channel Subfamily M Member 5 Possessing In Vivo Gastrointestinal Prokinetic Activity in Rodents” (J Med Chem, 2021).

Each structure is given as a SMILES string.

The subject of one series is Mus musculus. Nature of the series: Gastroprokinetic activity in CD-1 mouse assessed as stimulation of gastrointestinal motility by measuring total fecal weight at 100 mg/kg, po measured after 1 hrs (reference value: 0.08 +/-0.02 g). In kind it is functional.
Series [1] in a line: Drug concentration in C57BL6 mouse plasma at 100 mg/kg, po administered as single dose measured after 6 hrs by LC-MS/MS analysis. The series is classed as ADME, organism-based. The procedure, abridged: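 Single oral dose of 1, 3 or 100 mg/kg in mouse. Plasma (ng/mL) and colon and ileum (ng/g) exposure sampled at 6, 24 and 48 h, and at 72 h for the top dose; mean values reported.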

On to `Clc1cnc(CNc2cc3sncc3cc2Cl)s1`, for which the Activity with Mus musculus turned out to be 0.12 g. Moreover, the concentration at 6 h in series [1] came to 22.6 ng/mL.
